Reference: PubChem BioAssay AID463170 (The Scripps Research Institute Molecular Screening Center, 2010)
The source made the active and inactive calls.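 How the source made its calls: active means fold change of 10 or more over vehicle in p21 reporter light; inactive means fold change below 10.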

Target: Cyclin-dependent kinase inhibitor 1 (Homo sapiens) (UniProt P38936)
Assay: p21 (CDKN1A) degradation inhibitors, late-stage follow-up, selectivity assay for Wee1 degradation inhibitor project, cell-based, HeLa, luciferase fusion, luminescence, powder samples (AID 463170)
Settings: at 0.1 µM, stronger effect = higher value
Summary of the method: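 assay system = HeLa cells transiently expressing a p21-luciferase fusion reporter | schedule = 20 h compound treatment, 37 °C | signal = luminescence of p21-luciferase | evaluation = mean fold change versus DMSO | repeats = four replicate wells per compound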

Sequence of Cyclin-dependent kinase inhibitor 1 (Homo sapiens) (P38936 whole entry, looked up, the tested form may be a part): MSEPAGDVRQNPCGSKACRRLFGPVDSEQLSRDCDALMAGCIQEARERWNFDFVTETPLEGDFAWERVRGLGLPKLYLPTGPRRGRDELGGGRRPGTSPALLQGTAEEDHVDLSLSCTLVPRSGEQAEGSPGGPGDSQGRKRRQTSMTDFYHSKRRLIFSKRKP

O=[N+]([O-])c1cccc2[nH]c(CNc3nc(N4CCOCC4)nc4c3ncn4-c3ccsc3)nc12
fold change: 3.41 (inactive)

c1ccc2[nH]c(CNc3nc(N4CCOCC4)nc4c3ncn4-c3ccsc3)nc2c1
fold change: 2.23 (inactive)
